# Experimental data as given in ChEMBL document CHEMBL4673245, “Discovery of AZD9833, a Potent and Orally Bioavailable Selective Estrogen Receptor Degrader and Antagonist” (J Med Chem, 2020).
# Activity calls are given as the source filed them. The rule behind the calls is not given here.
# Tests used:
# Estrogen receptor [1] = target: T1, Estrogen receptor (Homo sapiens, UniProt P03372); assay: Induction of ERalpha degradation in human MCF7 cells assessed as decrease in ER-alpha level incubated for 18 to 24 hrs by Alexa fluor 488/Hoechst staining based immunofluorescence imaging analysis; assay type: cell-based
# T1 sequence (P03372 whole entry): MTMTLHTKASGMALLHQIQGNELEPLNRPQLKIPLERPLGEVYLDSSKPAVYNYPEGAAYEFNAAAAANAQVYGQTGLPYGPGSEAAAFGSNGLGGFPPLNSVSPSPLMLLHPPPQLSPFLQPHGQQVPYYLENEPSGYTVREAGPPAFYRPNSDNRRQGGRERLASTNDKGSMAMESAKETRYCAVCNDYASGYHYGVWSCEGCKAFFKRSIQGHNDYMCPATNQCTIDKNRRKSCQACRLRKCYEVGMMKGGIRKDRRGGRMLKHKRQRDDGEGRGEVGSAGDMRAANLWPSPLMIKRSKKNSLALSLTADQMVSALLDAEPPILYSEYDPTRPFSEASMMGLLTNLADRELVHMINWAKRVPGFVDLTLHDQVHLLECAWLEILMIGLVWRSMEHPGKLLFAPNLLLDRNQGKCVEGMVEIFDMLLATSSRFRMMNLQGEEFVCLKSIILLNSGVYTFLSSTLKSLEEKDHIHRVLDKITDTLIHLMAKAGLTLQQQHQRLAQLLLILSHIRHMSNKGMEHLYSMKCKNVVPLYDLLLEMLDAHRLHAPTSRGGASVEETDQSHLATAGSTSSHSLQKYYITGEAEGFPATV
# Summary of the method: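 ER degradation in MCF-7 cells via cellular degradation assay; n ≥ 2, degradation also expressed as %Dmax relative to fulvestrant.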
# [2] = target: T2, Estrogen receptor (Homo sapiens) (UniProt P03372); assay: Induction of ERalpha degradation in human MCF7 cells assessed as decrease in ER-alpha level at 0.1 uM by Western blot analysis relative to fulvestrant; assay type: cell-based; set-up: scale not given: the % may be the effect or the level left
# T2 sequence (whole entry): T1 sequence (P03372 whole entry)
# [3] = Lipophilicity, log D of the compound in buffer and octanol at pH 7.4 by shake flask method; assay type: physicochemical
# Summary of the method: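 logD at pH 7.4 by shake flask, buffer/octanol volume ratio 100:1.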
# [4] = target: T2, Estrogen receptor (Homo sapiens); assay: Induction of ERalpha degradation in human CAMA1 cells assessed as decrease in ER-alpha level at 0.1 uM by Western blot analysis relative to fulvestrant; assay type: cell-based; set-up: scale not given: the % may be the effect or the level left; conditions: CAMA-1
# Summary of the method: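 Western blot for ERα in MCF-7 and CAMA-1 cells after treatment at 0.1 µM. ER level is expressed as % degradation relative to fulvestrant, from a single experiment (n = 1).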
# [5] = Intrinsic clearance in human hepatocytes assessed per million cells; assay type: ADME, cell-based, Hepatocyte; conditions: read-out: CLH
# Summary of the method: (§1)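 Hepatocyte intrinsic clearance measured from DMSO stock in isolated hepatocytes diluted to 1x10⁶ cells/mL; rate expressed as µl/min/10⁶ cells.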
# Estrogen receptor [6] = target: T1, Estrogen receptor; assay: Displacement of fluormone ES2 green reagent from human GST-tagged ERalpha LBD (282 to 595 residues) expressed in baculovirus infected insect cells incubated for 1 hrs by TR-FRET Lanthascreen assay
# [7] = Fraction unbound in human plasma by equilibrium dialysis method; assay type: ADME, cell-free
# Summary of the method: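 Fraction unbound measured from DMSO stock by equilibrium dialysis in 10% human plasma.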
# [8] = Intrinsic clearance in rat hepatocytes assessed per million cells; assay type: ADME, cell-based, Hepatocyte; conditions: read-out: CLH; summary of the method: as §1
# [9] = target: T2, Estrogen receptor (Homo sapiens); assay: Induction of ERalpha degradation in human MCF7 cells assessed as maximum degradation incubated for 18 to 24 hrs by Alexa fluor 488/Hoechst staining based immunofluorescence imaging analysis relative to fulvestrant; assay type: cell-based; conditions: time lower […], time upper […]
# [10] = target: Voltage-gated inwardly rectifying potassium channel KCNH2 (Homo sapiens, UniProt Q12809); assay: Inhibition of human ERG by plate-based planar patch clamp technique
# Summary of the method: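 hERG tail current inhibition recorded on a plate-based planar patch clamp system; IC50 reported.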
# [11] = Fraction unbound in dog plasma; assay type: ADME, cell-free, Canis lupus familiaris
# [12] = Oral bioavailability in rat at 1 mg/kg; assay type: ADME, organism-based; conditions: in vivo
# Summary of the method: (§2)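 Rat PK: single IV dose 0.5 mg/kg and oral dose 1 mg/kg, formulated in 5% DMSO:95% hydroxypropyl-β-cyclodextrin (30% w/v), dosed at 1 mL/kg IV and 4 mL/kg PO.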
# [13] = Volume of distribution at steady state in rat at 0.5 mg/kg, iv or 1 mg/kg, po; assay type: ADME, organism-based; conditions: in vivo, read-out: Vdss
# Summary of the method: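 Rat dosed IV at 0.5 mg/kg and PO at 1 mg/kg, both formulated in 5% DMSO:95% hydroxypropyl-β-cyclodextrin (30% w/v), at 1 mL/kg IV and 4 mL/kg PO. Vdss (L/kg) derived from the pharmacokinetic profile after dosing.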
# Cytochrome P450 2C19 = Cytochrome P450 2C19 (Homo sapiens, UniProt P33261); assay: Inhibition of CYP2C19 in human liver microsomes; assay type: ADME; conditions: human, microsomes
# Summary of the method: (§3)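 High-throughput human liver microsome panel of five CYP isoforms; inhibition reported as IC50.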
# Cytochrome P450 2D6 = Cytochrome P450 2D6 (Homo sapiens, UniProt P10635); assay: Inhibition of CYP2D6 in human liver microsomes; assay type: ADME; summary of the method: as §3
# [14] = Dissociation constant, dibasic pKa of compound in 0.1 M potassium chloride in presence of piperidine by UV-vis spectroscopy; assay type: physicochemical
# [15] = Half-life in rat at 0.5 mg/kg, iv or 1 mg/kg, po; assay type: ADME, organism-based; conditions: in vivo; summary of the method: as §2
# Cytochrome P450 2C9 = Cytochrome P450 2C9 (Homo sapiens, UniProt P11712); assay: Inhibition of CYP2C9 in human liver microsomes; assay type: ADME; conditions: human, microsomes; summary of the method: as §3
# Cytochrome P450 3A4 = Cytochrome P450 3A4 (Homo sapiens, UniProt P08684); assay: Inhibition of CYP3A4 in human liver microsomes; assay type: ADME; summary of the method: as §3
# [16] = Clearance in rat at 0.5 mg/kg, iv or 1 mg/kg, po; assay type: ADME, organism-based; conditions: in vivo; summary of the method: as §2
# [17] = Fraction unbound in rat plasma; assay type: ADME, cell-free
# [18] = Solubility of compound in phosphate buffer at pH 7.4 incubated for 24 hrs at 25 degree C; assay type: physicochemical
# Summary of the method: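 Aqueous phosphate buffer pH 7.4, compound added from DMSO stock, equilibrated 24 h at 25 °C.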
# [19] = Fraction unbound in mouse plasma; assay type: ADME, cell-free
# [20] = Dissociation constant, dibasic pKa of compound in 0.1 M potassium chloride in presence of azetidine by UV-vis spectroscopy; assay type: physicochemical
# Cytochrome P450 1A2 = target: T3, Cytochrome P450 1A2 (Homo sapiens, UniProt P05177); assay: Inhibition of CYP1A2 in human liver microsomes; assay type: ADME; conditions: human, microsomes; summary of the method: as §3
# T3 sequence (P05177 whole entry): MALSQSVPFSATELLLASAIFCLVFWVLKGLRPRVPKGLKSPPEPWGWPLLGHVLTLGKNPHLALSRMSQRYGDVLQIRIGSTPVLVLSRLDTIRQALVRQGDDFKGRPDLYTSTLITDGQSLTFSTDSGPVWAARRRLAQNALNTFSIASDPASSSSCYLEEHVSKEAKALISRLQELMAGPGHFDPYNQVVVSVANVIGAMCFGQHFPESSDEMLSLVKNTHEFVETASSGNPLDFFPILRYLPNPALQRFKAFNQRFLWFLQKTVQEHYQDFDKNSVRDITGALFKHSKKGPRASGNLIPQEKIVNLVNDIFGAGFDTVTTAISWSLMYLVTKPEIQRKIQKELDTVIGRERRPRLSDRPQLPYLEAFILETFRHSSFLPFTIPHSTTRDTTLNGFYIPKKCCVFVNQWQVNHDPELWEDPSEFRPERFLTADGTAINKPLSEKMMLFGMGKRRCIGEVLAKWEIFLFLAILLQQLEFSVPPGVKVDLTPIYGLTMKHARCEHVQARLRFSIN
# Mus musculus = assay: In vivo antagonist activity at ERalpha in human MCF7 cells xenografted CB17 SCID mouse assessed as decrease in PR expression level at 5 mg, po administered via gavage three times a week for 21 days measured 24 hrs post last dose by Western blot analysis; assay type: functional, organism-based; conditions: time 21.0 day
# MCF7 = assay: Antitumor activity against human […] cells xenografted in CB17 SCID mouse assessed as tumor regression at 5 mg, po administered via gavage three times a week for 21 days; assay type: functional, organism-based; conditions: time 21.0 day
# Sequence of Voltage-gated inwardly rectifying potassium channel KCNH2 (Q12809 whole entry): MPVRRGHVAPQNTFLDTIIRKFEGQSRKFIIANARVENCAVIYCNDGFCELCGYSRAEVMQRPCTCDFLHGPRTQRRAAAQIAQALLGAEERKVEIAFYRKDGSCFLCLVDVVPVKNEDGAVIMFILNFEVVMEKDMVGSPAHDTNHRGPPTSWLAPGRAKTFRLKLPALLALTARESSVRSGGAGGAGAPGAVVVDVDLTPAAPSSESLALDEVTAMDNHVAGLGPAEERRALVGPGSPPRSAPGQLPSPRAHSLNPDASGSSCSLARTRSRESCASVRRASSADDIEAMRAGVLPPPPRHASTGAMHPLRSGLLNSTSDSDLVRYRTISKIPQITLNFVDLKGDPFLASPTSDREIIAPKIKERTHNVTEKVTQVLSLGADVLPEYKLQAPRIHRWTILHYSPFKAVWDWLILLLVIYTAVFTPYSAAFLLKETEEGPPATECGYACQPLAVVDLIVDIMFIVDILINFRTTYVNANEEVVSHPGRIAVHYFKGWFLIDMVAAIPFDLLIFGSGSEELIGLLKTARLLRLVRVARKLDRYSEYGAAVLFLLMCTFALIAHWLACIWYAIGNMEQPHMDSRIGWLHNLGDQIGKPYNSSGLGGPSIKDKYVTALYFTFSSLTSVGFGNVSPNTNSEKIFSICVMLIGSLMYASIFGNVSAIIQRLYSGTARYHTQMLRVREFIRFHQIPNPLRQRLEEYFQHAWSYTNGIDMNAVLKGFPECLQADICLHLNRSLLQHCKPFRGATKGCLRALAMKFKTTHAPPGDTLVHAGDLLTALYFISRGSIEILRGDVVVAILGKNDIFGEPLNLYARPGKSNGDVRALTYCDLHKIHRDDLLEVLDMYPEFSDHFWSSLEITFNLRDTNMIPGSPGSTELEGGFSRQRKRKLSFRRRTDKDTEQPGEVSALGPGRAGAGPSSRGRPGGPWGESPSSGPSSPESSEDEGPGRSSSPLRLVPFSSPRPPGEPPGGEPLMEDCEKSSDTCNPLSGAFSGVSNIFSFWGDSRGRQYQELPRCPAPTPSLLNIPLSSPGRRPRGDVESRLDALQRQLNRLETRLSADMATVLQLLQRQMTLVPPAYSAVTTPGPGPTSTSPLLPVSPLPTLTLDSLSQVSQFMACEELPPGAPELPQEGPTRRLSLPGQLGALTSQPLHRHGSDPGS
# Sequence of Cytochrome P450 3A4 (P08684 whole entry): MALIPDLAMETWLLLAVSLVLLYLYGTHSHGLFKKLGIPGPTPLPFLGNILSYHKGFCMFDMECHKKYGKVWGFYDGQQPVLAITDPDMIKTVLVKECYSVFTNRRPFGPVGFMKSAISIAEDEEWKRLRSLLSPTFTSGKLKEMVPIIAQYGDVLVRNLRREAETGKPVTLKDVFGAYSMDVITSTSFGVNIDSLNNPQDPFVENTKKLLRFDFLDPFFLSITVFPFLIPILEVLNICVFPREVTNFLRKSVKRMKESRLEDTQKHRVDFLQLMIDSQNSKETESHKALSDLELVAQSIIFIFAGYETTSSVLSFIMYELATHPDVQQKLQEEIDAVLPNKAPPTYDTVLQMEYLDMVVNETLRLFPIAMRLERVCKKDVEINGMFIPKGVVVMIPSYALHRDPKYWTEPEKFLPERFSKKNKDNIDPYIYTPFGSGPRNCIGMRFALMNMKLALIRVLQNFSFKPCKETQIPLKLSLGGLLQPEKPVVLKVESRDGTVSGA
# Sequence of Cytochrome P450 2C9 (P11712 whole entry): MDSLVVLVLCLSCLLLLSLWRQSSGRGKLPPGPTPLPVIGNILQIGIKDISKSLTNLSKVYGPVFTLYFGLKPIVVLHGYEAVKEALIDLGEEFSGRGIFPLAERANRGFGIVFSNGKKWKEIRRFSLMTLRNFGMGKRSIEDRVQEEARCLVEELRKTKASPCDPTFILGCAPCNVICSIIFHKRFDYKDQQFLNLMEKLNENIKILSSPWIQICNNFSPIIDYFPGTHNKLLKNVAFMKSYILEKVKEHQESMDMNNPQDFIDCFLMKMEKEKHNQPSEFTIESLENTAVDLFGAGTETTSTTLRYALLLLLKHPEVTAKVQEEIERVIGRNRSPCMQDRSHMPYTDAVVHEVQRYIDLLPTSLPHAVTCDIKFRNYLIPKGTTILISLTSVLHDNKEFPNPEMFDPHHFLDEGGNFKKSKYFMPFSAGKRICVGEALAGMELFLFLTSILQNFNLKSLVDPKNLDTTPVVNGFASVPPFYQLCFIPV
# Sequence of Cytochrome P450 2D6 (P10635 whole entry): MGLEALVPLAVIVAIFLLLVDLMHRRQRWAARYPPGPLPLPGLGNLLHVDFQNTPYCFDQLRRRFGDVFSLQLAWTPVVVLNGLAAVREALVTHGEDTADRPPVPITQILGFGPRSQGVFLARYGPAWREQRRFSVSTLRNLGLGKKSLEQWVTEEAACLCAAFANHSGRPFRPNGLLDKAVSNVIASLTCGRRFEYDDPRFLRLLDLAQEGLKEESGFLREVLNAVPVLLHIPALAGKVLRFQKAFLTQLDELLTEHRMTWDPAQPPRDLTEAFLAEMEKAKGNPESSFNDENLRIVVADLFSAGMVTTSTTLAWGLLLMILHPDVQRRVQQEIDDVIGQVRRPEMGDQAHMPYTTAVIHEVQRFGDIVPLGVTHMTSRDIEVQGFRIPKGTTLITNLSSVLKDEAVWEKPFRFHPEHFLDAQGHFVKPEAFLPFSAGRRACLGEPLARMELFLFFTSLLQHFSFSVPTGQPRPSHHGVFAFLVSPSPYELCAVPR
# Sequence of Cytochrome P450 2C19 (P33261 whole entry, canonical isoform): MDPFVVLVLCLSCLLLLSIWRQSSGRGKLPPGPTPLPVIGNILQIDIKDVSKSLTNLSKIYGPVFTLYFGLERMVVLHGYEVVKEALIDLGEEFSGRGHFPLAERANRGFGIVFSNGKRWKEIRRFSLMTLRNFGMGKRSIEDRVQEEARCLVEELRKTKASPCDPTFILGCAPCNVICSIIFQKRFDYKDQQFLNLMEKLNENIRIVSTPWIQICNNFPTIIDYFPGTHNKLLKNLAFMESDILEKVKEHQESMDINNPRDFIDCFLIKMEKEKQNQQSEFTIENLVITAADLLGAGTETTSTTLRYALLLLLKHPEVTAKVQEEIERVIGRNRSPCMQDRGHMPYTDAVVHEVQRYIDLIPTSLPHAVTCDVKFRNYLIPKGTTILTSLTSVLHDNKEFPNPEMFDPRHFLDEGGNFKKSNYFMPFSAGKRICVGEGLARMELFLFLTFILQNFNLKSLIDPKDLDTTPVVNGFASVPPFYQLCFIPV
Compound,IC50 (Estrogen receptor [1]) [nM],Activity [2] [%],logD [3],Activity [4] [%],hepatocyte CLint [5] [µL/min/1e6 cells],IC50 (Estrogen receptor [6]) [nM],fraction unbound [7],hepatocyte CLint [8] [µL/min/1e6 cells],Emax [9] [%],IC50 [10] [nM],other results
C[C@@H]1Cc2c(ccc3[nH]ncc23)[C@@H](c2ccc(OCCN3CC(CF)C3)cn2)N1CC(F)(F)F,0.398,91,3,80,3,1.26,0.22,45,96,,
C[C@@H]1Cc2c(ccc3[nH]ncc23)[C@@](C)(c2ccc(NC3CN(CCCF)C3)cn2)N1CC(F)F,1,,,,,10,0.1,114,96,13000,
COc1cc(NC2CN(CCCF)C2)ccc1[C@@H]1c2ccc3[nH]ncc3c2C[C@@H](C)N1CC1(F)CC1,0.316,89,,84,,7.94,0.34,7,96,,fraction unbound [11]: 0.22; bioavailability [12]: 3%; Vd [13]: 71 L/kg; inhibition (INH) (Cytochrome P450 2C19): Not Active; IC50 (Cytochrome P450 2D6): 1200 nM; pKa [14]: 7.8; half-life [15]: 11 h; inhibition (INH) (Cytochrome P450 2C9): Not Active; IC50 (Cytochrome P450 3A4): 11000 nM; clearance [16]: 125 mL/min/kg; fraction unbound [17]: 0.51; solubility at 24 h [18]: > 900 µM; fraction unbound [19]: 0.39; pKa [20]: 8.7; inhibition (INH) (Cytochrome P450 1A2): Not Active
C[C@@H]1Cc2c(ccc3[nH]ncc23)[C@@H](c2ccc(N[C@H]3CCN(CCCF)C3)cn2)N1CC(F)(F)F,0.126,95,3,104,5,2.51,0.18,22,99,13000,
C[C@@H]1Cc2c(ccc3[nH]ccc23)[C@@H](c2ccc(NC3CN(CCCF)C3)cn2)N1CC(F)(F)F,0.158,98,3.2,85,3,3.16,0.073,10,98,,
C[C@]12CC[C@@H]3c4ccc(O)cc4C[C@@H](CCCCCCCCC[S+]([O-])CCCC(F)(F)C(F)(F)F)[C@H]3[C@@H]1CC[C@@H]2O (stereo partly drawn),,,,,,,,,,,Activity (Mus musculus): Active; Activity (MCF7): Active
